Test [1] addresses Cannabinoid receptor 2 (Homo sapiens) (UniProt P34972). Kind of test: Displacement of [3H]CP-55940 from human CB2 receptor expressed in CHO cells at 10 uM. The format is cell-based. The method, boiled down:
(§1)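 Radioligand competition on membranes from CHO cells stably transfected with human CB1 or CB2. Radioligands at 1 nM: [3H]-SR141716A for hCB1, [3H]-CP-55,940 for hCB2. Compound screened at 10 µM. 40 µg membrane protein; Tris-HCl pH 7.4 buffer with MgCl2, EDTA, 0.5% BSA; 1 h at 30 °C. Filtered on PEI-treated GF/B filters and counted. Nonspecific binding with 10 µM HU-210. Result given as % displacement.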

In test [2] the target is T1, Cannabinoid receptor 1 (Homo sapiens, UniProt P21554).
T1 sequence (P21554 whole entry): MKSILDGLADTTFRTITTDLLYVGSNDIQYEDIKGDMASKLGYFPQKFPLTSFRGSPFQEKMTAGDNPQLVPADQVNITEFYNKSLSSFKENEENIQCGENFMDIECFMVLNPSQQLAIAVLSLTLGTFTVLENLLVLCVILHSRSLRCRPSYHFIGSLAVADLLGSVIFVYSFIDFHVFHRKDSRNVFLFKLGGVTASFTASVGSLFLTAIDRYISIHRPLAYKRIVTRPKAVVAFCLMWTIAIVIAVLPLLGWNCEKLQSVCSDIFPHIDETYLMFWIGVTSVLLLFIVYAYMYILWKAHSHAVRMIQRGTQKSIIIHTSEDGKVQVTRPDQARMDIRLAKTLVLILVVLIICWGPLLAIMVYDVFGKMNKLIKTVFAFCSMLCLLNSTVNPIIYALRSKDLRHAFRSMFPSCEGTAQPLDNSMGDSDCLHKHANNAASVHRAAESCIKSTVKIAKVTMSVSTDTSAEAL
Test [3] addresses T2, Fatty-acid amide hydrolase 1 (Rattus norvegicus) (UniProt P97612).
T2 sequence (whole entry): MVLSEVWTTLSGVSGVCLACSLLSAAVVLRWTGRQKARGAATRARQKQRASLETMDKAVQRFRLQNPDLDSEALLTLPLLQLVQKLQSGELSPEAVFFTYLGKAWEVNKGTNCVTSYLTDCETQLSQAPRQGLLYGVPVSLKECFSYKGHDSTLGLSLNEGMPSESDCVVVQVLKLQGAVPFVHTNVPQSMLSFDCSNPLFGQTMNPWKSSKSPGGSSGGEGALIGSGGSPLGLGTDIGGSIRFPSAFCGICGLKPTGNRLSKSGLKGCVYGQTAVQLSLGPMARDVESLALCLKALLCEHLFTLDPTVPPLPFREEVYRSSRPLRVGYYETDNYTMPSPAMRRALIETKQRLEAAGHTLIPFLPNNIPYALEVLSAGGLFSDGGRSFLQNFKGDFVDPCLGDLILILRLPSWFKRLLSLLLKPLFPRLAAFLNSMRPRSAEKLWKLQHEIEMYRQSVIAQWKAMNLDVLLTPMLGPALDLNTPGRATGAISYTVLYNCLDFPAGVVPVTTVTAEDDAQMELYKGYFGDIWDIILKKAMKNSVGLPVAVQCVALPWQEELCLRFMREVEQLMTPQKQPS
In words: Inhibition of FAAH in rat brain homogenates at 10 uM. The test is classed as tissue-based. An outline of the steps:
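FAAH activity in adult rat brain membranes, prepared by homogenization in HEPES pH 7.0 and repeated centrifugation at 36 000 g. Compound at 10 µM incubated with [3H]-anandamide (2 µM final) in Tris-HCl pH 7.6, EDTA, 0.1% BSA for 10 min at 37 °C. Stopped on ice with chloroform/methanol; radioactivity in the aqueous methanol phase counted. Blanks without homogenate.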

For test [4], the target named is T1, Cannabinoid receptor 1. Kind of test: Potency at human CB1 receptor in a [35S]GTP-gamma-S functional assay. In general terms: Binding of GTPγS marks nucleotide exchange on a G protein.
Test [5] addresses T1, Cannabinoid receptor 1. In words: Displacement of [3H]SR141716A from human CB1 receptor expressed in CHO cells at 10 uM. The format is cell-based. An outline of the steps:
as §1

Test [6] concerns the target Cannabinoid receptor 1 (Rattus norvegicus) (UniProt P20272). Kind of test: Potency at rat CB1 receptor in a [35S]GTPgammaS functional assay at 10 uM. The note with it: filed as antagonist. An outline of the steps: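 [35S]-GTPγS binding in rat cerebellum homogenate, 40 µg protein. Buffer: Tris-HCl pH 7.4 with 100 mM NaCl, 0.1% BSA and 20 µM GDP. Compound at 10 µM; 0.05 nM [35S]-GTPγS final; 1 h at 30 °C. Filtered on GF/B and counted. Nonspecific binding with 100 µM Gpp(NH)p. Mean ± SEM of at least three experiments in duplicate.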

The target in test [7] is Cannabinoid receptor 1 (Rattus norvegicus, UniProt P20272). Kind of test: Displacement of [3H]SR141716A from CB1 receptor in rat cerebellum. The format is tissue-based. The method, boiled down:
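40 µg protein; Tris-HCl pH 7.4 buffer with 0.5% BSA; 1 h at 30 °C. Compound at varying concentrations; nonspecific binding with 10 µM HU-210. IC50 by nonlinear regression, converted to Ki by Cheng-Prusoff. Mean ± SEM of at least four experiments in duplicate.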
On the technique in general: Displacement assays read how much labelled ligand stays bound in the presence of the test substance.

SMILES strings stand for the structures. pEC50, pKi: −log10 of the molar value. Where only a bound is given, the exact number is not on record here.

As usually defined, the pKi is −log10 of the Ki, conventionally taken in molar units. High values mean a small Ki, low ones a large Ki. What is called inhibition is the drop in the measured response relative to a control, in per cent. Usually pEC50 stands for the negative decadic logarithm of the EC50, by convention in mol/L.

Cannabinoid receptor 1 (Rattus norvegicus, UniProt P20272), sequence (P20272 whole entry): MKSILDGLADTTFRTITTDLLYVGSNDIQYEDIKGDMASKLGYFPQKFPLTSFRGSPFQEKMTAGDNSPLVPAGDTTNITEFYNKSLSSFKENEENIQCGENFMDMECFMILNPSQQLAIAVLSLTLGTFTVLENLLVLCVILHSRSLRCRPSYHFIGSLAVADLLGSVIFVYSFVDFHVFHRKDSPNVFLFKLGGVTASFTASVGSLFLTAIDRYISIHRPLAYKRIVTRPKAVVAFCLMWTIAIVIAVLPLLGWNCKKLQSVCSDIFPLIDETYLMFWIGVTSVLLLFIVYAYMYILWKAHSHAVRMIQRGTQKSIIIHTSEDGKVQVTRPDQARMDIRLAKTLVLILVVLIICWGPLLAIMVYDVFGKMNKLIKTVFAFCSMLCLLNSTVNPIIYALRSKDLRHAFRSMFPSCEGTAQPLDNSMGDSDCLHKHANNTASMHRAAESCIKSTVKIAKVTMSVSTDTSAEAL
Cannabinoid receptor 1 (Rattus norvegicus), sequence (P20272 whole entry): as above
Cannabinoid receptor 2 (Homo sapiens), sequence (P34972 whole entry): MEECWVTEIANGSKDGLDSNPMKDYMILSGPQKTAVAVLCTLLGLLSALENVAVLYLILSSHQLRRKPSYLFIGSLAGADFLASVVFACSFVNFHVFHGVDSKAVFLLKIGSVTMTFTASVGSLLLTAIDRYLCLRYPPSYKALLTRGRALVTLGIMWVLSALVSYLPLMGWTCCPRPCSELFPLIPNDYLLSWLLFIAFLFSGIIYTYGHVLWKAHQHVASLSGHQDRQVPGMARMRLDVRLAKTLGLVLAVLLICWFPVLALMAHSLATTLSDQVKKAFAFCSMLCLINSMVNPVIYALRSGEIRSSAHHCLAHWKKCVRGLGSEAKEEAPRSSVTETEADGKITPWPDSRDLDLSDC

Turning to `O=C1C(c2ccccc2)N(c2ccc(Cl)cc2)C(=S)N1c1ccc(Cl)cc1` (stereo not given), the Activity in test [1] is less than 10%; in test [5], 93.7%. Also, the negative logarithm of the Ki (pKi) in test [2] was 5.66. In addition, the inhibition in test [3] was determined as 11.4%. In test [4], the pEC50 is 5.68.
Regarding `O=C1C(c2ccccc2)N(c2cccc(I)c2)C(=S)N1c1cccc(I)c1` (stereo not given), the Activity is less than 15% in test [1] and 81.2% in test [5]. The pKi in test [2] is 6.16. Besides, the inhibition in test [3] is 17.4%. This compound also showed a pEC50 in test [4] of 6.34.
`O=C1C(c2ccc(Br)cc2)N(c2ccc(Cl)cc2)C(=O)N1c1ccc(Cl)cc1` (stereo not given): the Activity in test [1] is less than 20%; in test [6] it was “Antagonist”; in test [5], 79.1%. Further, the pKi is 6.04 in test [2] and 5.76 in test [7]. Moreover, the inhibition in test [3] worked out at 15.4%. For the same compound, in test [4], the pEC50 is 5.91.
Take `O=C1C(c2ccc(Cl)cc2)N(c2ccccc2)C(=O)N1c1ccccc1` (stereo not given): the results for the Activity in test [1] and in test [5] were less than 15% and 60.2%, respectively. In test [2], the pKi was 5.18. The inhibition in test [3] was 13.7%.
Turning to `COc1ccc(N2C(=O)NC(=O)C2c2ccccc2)cc1` (stereo not given), the Activity in test [1] and in test [5] was less than 10% throughout.
As for `O=C1C(c2ccccc2)N(c2ccc(Br)cc2)C(=S)N1c1ccc(Br)cc1` (stereo not given), the Activity in test [1] is less than 15%; in test [5], 100%. The same compound showed a pKi in test [2] of 5.84. The inhibition in test [3] was less than 10%. For the same compound, the negative-log EC50 (pEC50) in test [4] is 5.79.
On to `O=C1C(c2ccccc2)N(c2cccc(Cl)c2)C(=O)N1c1cccc(Cl)c1` (stereo not given), for which the Activity worked out at 32.1% in test [1] and 76% in test [5]. Also, the pKi in test [2] was 5.68. This compound registered an inhibition in test [3] of less than 10%. For the same compound, the pEC50 in test [4] was 6.03.
With `O=C1NC(=O)N(c2ccc(Br)cc2)C1c1ccccc1` (stereo not given), the Activity in test [1] is less than 10%; in test [5], 25.2%.
On to `COc1ccc(N2C(=O)C(c3ccccc3)N(c3ccc(OC)cc3)C2=S)cc1` (stereo not given), for which the figures for the Activity in test [1] and in test [5] were less than 20% and 65.6%, respectively. This compound also gave a negative logarithm of the Ki (pKi) in test [2] of 5.15. The compound further had an inhibition in test [3] of less than 10%.
In the case of `O=C1C(c2ccccc2)N(c2ccccc2)C(=O)N1c1ccccc1` (stereo not given), the Activity in test [1] is less than 10%; in test [5] it was 57.1%. For the same compound, the pKi in test [2] was 5.20. Moreover, the inhibition in test [3] was less than 10%.
With `O=C1NC(=O)N(c2ccccc2)C1c1ccc(Br)cc1` (stereo not given), the Activity in test [1] is less than 10%; in test [5] it was less than 15%.
Consider `O=C1NC(=O)N(c2ccc(Br)cc2)C1c1ccc(Br)cc1` (stereo not given), for which the values for the Activity in test [1] and in test [5] were less than 10% and less than 15%, respectively.
On to `O=C1C(c2ccccc2)N(c2ccc(Br)cc2)C(=O)N1c1ccc(Br)cc1` (stereo not given), for which the figures for the Activity in test [1], in test [6] and in test [5] were 35.6%, “Antagonist” and 102%, respectively. For the same compound, the pKi in test [2] is 6.61; in test [7] it was 6.51. In test [3], the inhibition was less than 10%. The same compound showed a pEC50 in test [4] of 6.71.
Turning to `O=C(c1ccccc1)N1C(=O)C(c2ccccc2)N(c2ccccc2)C1=O` (stereo not given), the Activity in test [1] and in test [5] was less than 10% in each case.
As for `O=C1NC(=O)N(c2ccc(Cl)cc2)C1c1ccccc1` (stereo not given), the Activity was less than 10% in test [1] and less than 15% in test [5].
As for `O=C1C(c2ccccc2)N(c2ccc(O)cc2)C(=S)N1c1ccc(O)cc1` (stereo not given), the Activity in test [1] is less than 10%; in test [5] it was less than 20%. The inhibition in test [3] was determined as 31.5%.
With `O=C1C(c2ccccc2)N(c2ccc(Cl)c(Cl)c2)C(=S)N1c1ccc(Cl)c(Cl)c1` (stereo not given), the Activity in test [1] was less than 10%; in test [5] it was 78.7%. Moreover, the pKi in test [2] was 5.70. This compound had an inhibition in test [3] of 22.9%.
`CCCCCC(=O)N1C(=O)C(c2ccccc2)N(c2ccccc2)C1=O` (stereo not given): the Activity in test [1] and in test [5] was less than 10% throughout.
Regarding `O=C1C(c2ccccc2)N(C2CCCCC2)C(=O)N1C1CCCCC1` (stereo not given), the Activity in test [5] was 25%.
On to `O=C1NC(=O)N(c2ccc(I)cc2)C1c1ccccc1` (stereo not given), for which the Activity was less than 10% in test [1] and less than 20% in test [5].
For `O=C1NC(=O)N(c2ccccc2)C1c1ccccc1` (stereo not given), the Activity in test [1] and in test [5] was less than 10% throughout.
With `O=C1C(c2ccc(Cl)cc2)N(c2cccc(Cl)c2)C(=O)N1c1cccc(Cl)c1` (stereo not given), the Activity worked out at 24.8% in test [1] and 67.4% in test [5]. The same compound gave a pKi in test [2] of 5.48. Also, in test [3], the inhibition was less than 10%.
`O=C1NC(=S)N(c2ccccc2)C1c1ccccc1` (stereo not given): the Activity in test [1] and in test [5] was less than 10% each time.
Turning to `O=C1C(c2ccccc2)N(c2ccccc2)C(=S)N1c1ccccc1` (stereo not given), the Activity in test [1] was less than 10%; in test [5], 61.7%. Moreover, in test [2], the negative-log Ki (pKi) was less than 5.10. In test [3], this compound displayed an inhibition of 11.8%.
On to `O=C1C(c2ccccc2)N(c2ccc(Cl)cc2)C(=O)N1c1ccc(Cl)cc1` (stereo not given), for which the values for the Activity in test [1], in test [6] and in test [5] were 21.6%, “Antagonist” and 101%, respectively. In addition, the negative logarithm of the Ki (pKi) in test [2] was 6.45; in test [7], 6.61. The inhibition in test [3] is less than 10%. Also, in test [4], the negative-log EC50 (pEC50) is 6.51.
In the case of `Cc1ccc(N2C(=O)C(c3ccccc3)N(c3ccc(C)cc3)C2=S)cc1` (stereo not given), the Activity in test [1] was less than 20%; in test [5], 80.1%. In test [2], this compound gave a pKi of 5.30. This compound also registered an inhibition in test [3] of less than 10%.
In the case of `O=C1C(c2ccc(Br)cc2)N(c2ccccc2)C(=S)N1c1ccccc1` (stereo not given), the Activity was less than 10% in test [1] and 85.1% in test [5]. In addition, the pKi in test [2] was 5.20. The compound also gave an inhibition in test [3] of 19.1%.
As to `COc1ccc(N2C(=O)C(c3ccccc3)N(c3ccc(OC)cc3)C2=O)cc1` (stereo not given), the Activity in test [1] is 31.4%; in test [5] it was 57.8%. This compound also had a pKi in test [2] of 5.19. The inhibition in test [3] is less than 10%.
On to `CCCCCN1C(=O)C(c2ccccc2)N(c2ccccc2)C1=O` (stereo not given), for which the Activity was less than 10% in test [1] and 41.1% in test [5].
On to `O=C1C(c2ccc(Br)cc2)N(c2ccccc2)C(=O)N1c1ccccc1` (stereo not given), for which the values for the Activity in test [1] and in test [5] were less than 15% and 75.4%, respectively. In test [2], this compound gave a pKi of 5.40. The compound further yielded an inhibition in test [3] of 14.5%.
As for `O=C1C(c2ccc(Cl)cc2)N(c2ccc(Cl)cc2)C(=O)N1c1ccc(Cl)cc1` (stereo not given), the Activity in test [1] is 28.1%; in test [6], “Antagonist”; in test [5], 71.6%. Further, the values for the pKi in test [2] and in test [7] were 5.73 and 5.58, respectively. The compound also had an inhibition in test [3] of less than 10%. The compound further had a pEC50 in test [4] of 5.95.
In the case of `O=C1NC(=O)N(c2ccc(Cl)cc2)C1c1ccc(Br)cc1` (stereo not given), the values for the Activity in test [1] and in test [5] were less than 10% and less than 15%, respectively.
Consider `CCCCCCC(C)(C)c1cc(O)c2c(c1)OC(C)(C)[C@@H]1CC=C(CO)C[C@@H]21`, for which the pKi in test [2] was 7.73; in test [7] it was 8.56. This compound also gave a pEC50 in test [4] of 9.22.
In test [1], `CCCCCCCN1C(=O)C(c2ccccc2)N(c2ccccc2)C1=O` (stereo not given) returned an Activity of less than 10%.

These data come from ChEMBL document CHEMBL1148623, “Synthesis and activity of 1,3,5-triphenylimidazolidine-2,4-diones and 1,3,5-triphenyl-2-thioxoimidazolidin-4-ones: characterization of new CB1 cannabinoid receptor inverse agonists/antagonists” (J Med Chem, 2006).
